Experimental data as given in ChEMBL document CHEMBL1127823, “The effect of fluorine substitution on the metabolism and antimalarial activity of amodiaquine” (J Med Chem, 1994).

Assays:
[1] = pKa value of compound was evaluated; format: physicochemical
[2] = test system: Plasmodium falciparum; assay: Antimalarial activity against Plasmodium falciparum K1; format: functional, organism-based
Summary of the method: (§1)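 P. falciparum (Thai isolates; K1 uncloned, T9-96 cloned) kept in continuous culture in human erythrocytes, RPMI 1640 with 25 mM HEPES, 32 mM NaHCO3, 10% human serum, gassed 3% O2/4% CO2/93% N2. 48-h assay at 1% initial parasitaemia, 5% haematocrit; drugs from ethanol stocks (final <1% ethanol).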

[3] = test system: Plasmodium falciparum; assay: Antimalarial activity against Plasmodium falciparum T9-96; format: functional, organism-based; summary of the method: as §1

| pKa [1] | IC50 [2] [nM] | IC50 [3] [nM] | SMILES |
| --- | --- | --- | --- |
| 4.39 | 59 | 40 | CCN(CC)Cc1cc(Nc2ccnc3cc(Cl)ccc23)ccc1F |
| 3.96 | 42 | 37 | CCN(CC)Cc1cc(Nc2ccnc3cc(Cl)ccc23)cc(F)c1O |
| 3.42 | 56 | 40 | CCN(CC)Cc1cc(Nc2ccnc3cc(Cl)ccc23)c(F)c(F)c1O |
| 2.59 | 41 | 34 | CCN(CC)Cc1c(O)cc(F)c(Nc2ccnc3cc(Cl)ccc23)c1F |
| 2.17 | 500 | 291 | CCN(CC)Cc1c(O)c(F)c(F)c(Nc2ccnc3cc(Cl)ccc23)c1F |

| SMILES | pKa [1] | IC50 [2] [nM] | IC50 [3] [nM] |
| --- | --- | --- | --- |
| CCN(CC)Cc1cc(Nc2ccnc3cc(Cl)ccc23)ccc1O | 4.95 | 24 | 20 |
